Measurements taken from ChEMBL document CHEMBL5137048, “Design and synthesis of water-soluble prodrugs of rifabutin for intraveneous administration” (Eur J Med Chem, 2022).
In brackets after ≈: the same amount, converted by molar mass.

Experiments:
[1] = system: Acinetobacter baumannii; test: Antibacterial activity against Acinetobacter baumannii HUMC1 assessed as inhibition of bacterial growth incubated for 20 hrs by microdilution assay; type: functional
Procedure, shortened: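 Broth microdilution per CLSI against XDR A. baumannii HUMC1. Inoculum 5×10^5 CFU/mL in RPMI + 10% FCS, or in CAMHB + 50% human serum. Compounds tested as 2-fold dilutions from 32 µg/mL final. Plates incubated without shaking at 35 °C for 20 h. MIC read visually as the lowest concentration with no visible growth. Three independent replicates.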

[2] = Stability in human plasma assessed as compound remaining at 6 hrs by HPLC-MS analysis; type: ADME, cell-free; settings: read-out: Stability
[3] = system: Staphylococcus aureus; test: Antibacterial activity against Staphylococcus aureus assessed assessed as reduction in bacterial growth in CAMHB in absence of human serum measured after 20 hrs by microdilution assay; type: functional
Procedure, shortened: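 S. aureus USA300 UAMS-1625 in CAMHB without serum. CLSI broth microdilution, inoculum 5×10^5 CFU/mL, 2-fold dilutions from 32 µg/mL final. Plates held static at 35 °C for 20 h. MIC was the lowest concentration with no visible growth. Three independent replicates.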

[4] = Water solubility of compound in HCL by UPLC-MS analysis; type: physicochemical
Procedure, shortened: (§1)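 Compounds were suspended at a nominal 10 or 50 mg/mL in PBS pH 7.4 or 26 mM HCl, vortexed, and mixed at 35 rpm for 24 h at RT. The mixture was centrifuged, the supernatant filtered and diluted 2000-fold in CH3CN, and analysed by UPLC-MS/MS (MRM). Solubility = AUC(buffer)/AUC(DMSO) × theoretical concentration.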

[5] = Tmax in CD-1 mouse at 6.5 mg/kg, iv measured at 5 to 24 hrs by LC-MS/MS analysis; type: ADME, organism-based; settings: in vivo, time lower 5 hrs
Procedure, shortened: (§2)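 Female CD-1 (RjOrl:SWISS) mice, 8 weeks old at delivery, 9 per compound, given a single IV bolus into a lateral tail vein at 5 mL/kg. Basic compounds were dosed in 0.9% NaCl with 26 mM HCl, with 10% DMSO added for the parent drug; the phosphate prodrug was dosed in PBS pH 7.4. Retrobulbar blood was taken at 5, 15, 30 min and 1, 2, 4, 8, 12, 24 h. Plasma rifabutin was quantified by LC-MS/MS against a calibration curve, with griseofulvin as internal standard.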

[6] = Water solubility of compound in PBS buffer at pH 7.4 by UPLC-MS analysis; type: physicochemical; procedure, shortened: as §1
[7] = Chemical stability of compound by UPLC-MS/MS analysis; settings: pH 7.4
[8] = Plasma concentration in CD-1 mouse at 6.5 mg/kg, iv measured after 24 hrs by LC-MS/MS analysis; type: ADME, organism-based; settings: in vivo; procedure, shortened: as §2
[9] = system: Acinetobacter baumannii; test: Antibacterial activity against Acinetobacter baumannii assessed as reduction in bacterial growth in CAMHB preincubated 6 hrs followed by human serum addition and measured after 20 hrs by microdilution assay; type: functional
[10] = system: Staphylococcus aureus; test: Antibacterial activity against Staphylococcus aureus assessed as reduction in bacterial growth in CAMHB preincubated 6 hrs followed by human serum addition and measured after 20 hrs by microdilution assay; type: functional; settings: time 26 hrs
Procedure, shortened: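 S. aureus USA300 UAMS-1625 in CAMHB. Drug at 10-fold the 32 µg/mL top concentration was first preincubated in 100% human serum for 6 h, then serially diluted 2-fold and bacteria added (5×10^5 CFU/mL inoculum). Plates held static at 35 °C for 20 h. MIC read visually. Three independent replicates.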

[11] = AUC (0 to infinity) in CD-1 mouse at 6.5 mg/kg, iv measured at 5 to 24 hrs by LC-MS/MS analysis; type: ADME, organism-based; set-up: dose 6.5 mg/kg, route iv; settings: in vivo; procedure, shortened: as §2
[12] = Elimination half life in CD-1 mouse at 6.5 mg/kg, iv measured at 5 to 24 hrs by LC-MS/MS analysis; type: ADME, organism-based; settings: in vivo, time lower 5 hrs, read-out: LambdaZ (converted); procedure, shortened: as §2
[13] = Cmax in CD-1 mouse at 6.5 mg/kg, iv measured at 5 to 24 hrs by LC-MS/MS analysis; type: ADME, organism-based; set-up: time lower 5 hrs, dose 6.5 mg/kg, route iv; settings: in vivo; procedure, shortened: as §2
[14] = AUC (0 to infinity) in CD-1 mouse at 7 mg/kg, iv measured at 5 to 24 hrs by LC-MS/MS analysis; type: ADME, organism-based; set-up: dose 7 mg/kg, route iv; settings: in vivo; procedure, shortened: as §2
[15] = Elimination half life in CD-1 mouse at 7 mg/kg, iv measured at 5 to 24 hrs by LC-MS/MS analysis; type: ADME, organism-based; settings: in vivo, time lower 5 hrs, read-out: LambdaZ (converted); procedure, shortened: as §2
[16] = Plasma concentration in CD-1 mouse at 7 mg/kg, iv measured after 24 hrs by LC-MS/MS analysis; type: ADME, organism-based; settings: in vivo; procedure, shortened: as §2
[17] = Tmax in CD-1 mouse at 7 mg/kg, iv measured at 5 to 24 hrs by LC-MS/MS analysis; type: ADME, organism-based; settings: in vivo, time lower 5 hrs; procedure, shortened: as §2
[18] = Cmax in CD-1 mouse at 7 mg/kg, iv measured at 5 to 24 hrs by LC-MS/MS analysis; type: ADME, organism-based; set-up: dose 7 mg/kg, route iv; settings: in vivo; procedure, shortened: as §2
[19] = AUC (0 to infinity) in CD-1 mouse at 5 mg/kg, iv measured at 5 to 24 hrs by LC-MS/MS analysis; type: ADME, organism-based; set-up: dose 5 mg/kg, route iv; settings: in vivo; procedure, shortened: as §2
[20] = Elimination half life in CD-1 mouse at 5 mg/kg, iv measured at 5 to 24 hrs by LC-MS/MS analysis; type: ADME, organism-based; settings: in vivo, time lower 5 hrs, read-out: LambdaZ (converted); procedure, shortened: as §2
[21] = Cmax in CD-1 mouse at 5 mg/kg, iv measured at 5 to 24 hrs by LC-MS/MS analysis; type: ADME, organism-based; set-up: dose 5 mg/kg, route iv; settings: in vivo; procedure, shortened: as §2

Row | Compound | MIC [1] | remaining at 6 h [2] | MIC [3] | solubility [4] | solubility [6] | Stability [7] | MIC [9] | MIC [10] | further results
1 | CO[C@H]1/C=C/O[C@@]2(C)Oc3c(C)c(O)c4c(c3C2=O)C2NC3(CCN(CC(C)C)CC3)NC2=C(NC(=O)/C(C)=C\C=C\[C@H](C)[C@H](OC(=O)CN(C)C(=O)CNC(=O)[C@@H](N)CCCCN)[C@@H](C)[C@@H](O)[C@@H](C)[C@H](OC(C)=O)[C@@H]1C)C4=O (stereo partly specified) | – | – | 16 µg/mL (≈ 14.5 µM) | 34.4 mg/mL (≈ 31100 µM) | > 50000 µg/mL | 99% | 1 ng/mL (≈ 0.000905 µM) | 0.06 µg/mL (≈ 0.0543 µM) | Tmax [5]: 4.98 min; Drug uptake [8]: Active; AUC(0-inf) [11]: 1000 ng·h/mL; half-life [12]: 642 min; Cmax [13]: 300 ng/mL
2 | CO[C@H]1/C=C/O[C@@]2(C)Oc3c(C)c(O)c4c(c3C2=O)C2NC3(CCN(CC(C)C)CC3)NC2=C(NC(=O)/C(C)=C\C=C\[C@H](C)[C@H](OC(=O)CN(C)C(=O)CNC(=O)OCc2ccc(OP(=O)(O)O)cc2)[C@@H](C)[C@@H](O)[C@@H](C)[C@H](OC(C)=O)[C@@H]1C)C4=O (stereo partly specified) | – | – | 32 µg/mL (≈ 26.5 µM) | – | 4500 µg/mL (≈ 3730 µM) | 101% | 1 ng/mL (≈ 0.000828 µM) | 0.06 µg/mL (≈ 0.0497 µM) | AUC(0-inf) [14]: 8200 ng·h/mL; half-life [15]: 174 min; Drug uptake [16]: Active; Tmax [17]: 4.98 min; Cmax [18]: 2700 ng/mL
3 | CO[C@H]1/C=C/O[C@@]2(C)Oc3c(C)c(O)c4c(c3C2=O)C2=NC3(CCN(CC(C)C)CC3)NC2=C(NC(=O)/C(C)=C\C=C\[C@H](C)[C@H](O)[C@@H](C)[C@@H](O)[C@@H](C)[C@H](OC(C)=O)[C@@H]1C)C4=O [RIFABUTIN] | 0.002 µg/mL (≈ 0.00236 µM) | – | 0.016 µg/mL (≈ 0.0189 µM) | 17.7 mg/mL (≈ 20900 µM) | 200 µg/mL (≈ 236 µM) | – | 0.25 ng/mL (≈ 0.000295 µM) | 0.03 µg/mL (≈ 0.0354 µM) | AUC(0-inf) [19]: 6600 ng·h/mL; half-life [20]: 204 min; Cmax [21]: 2200 ng/mL
4 | COCCOC(=O)N1C2=C3NC(=O)/C(C)=C\C=C\[C@H](C)[C@H](O)[C@@H](C)[C@@H](O)[C@@H](C)[C@H](OC(C)=O)[C@H](C)[C@@H](OC)/C=C/O[C@@]4(C)Oc5c(C)c(O)c(c(c5C4=O)C2NC12CCN(CC(C)C)CC2)C3=O (stereo partly specified) | 0.06 µg/mL (≈ 0.0631 µM) | 86% | – | – | – | – | – | – | –

Second part, led by results:

Row | MIC [1] | remaining at 6 h [2] | MIC [3] | solubility [4] | solubility [6] | Stability [7] | MIC [9] | MIC [10] | Compound | further results
5 | > 32 µg/mL | 99% | – | – | – | – | – | – | COCCC(=O)O[C@@H]1[C@@H](C)[C@@H](O)[C@@H](C)[C@H](OC(C)=O)[C@H](C)[C@@H](OC)/C=C/O[C@@]2(C)Oc3c(C)c(O)c4c(c3C2=O)C2NC3(CCN(CC(C)C)CC3)NC2=C(NC(=O)/C(C)=C\C=C\[C@@H]1C)C4=O (stereo partly specified) | –
6 | – | – | 1 µg/mL (≈ 0.941 µM) | 12.2 mg/mL (≈ 11500 µM) | 700 µg/mL (≈ 658 µM) | 101% | 1 ng/mL (≈ 0.000941 µM) | 0.06 µg/mL (≈ 0.0564 µM) | CO[C@H]1/C=C/O[C@@]2(C)Oc3c(C)c(O)c4c(c3C2=O)C2NC3(CCN(CC(C)C)CC3)NC2=C(NC(=O)/C(C)=C\C=C\[C@H](C)[C@H](OC(=O)CN(C)C(=O)COC(=O)CN(C)C)[C@@H](C)[C@@H](O)[C@@H](C)[C@H](OC(C)=O)[C@@H]1C)C4=O (stereo partly specified) | Tmax [5]: 4.98 min; Drug uptake [8]: Active; AUC(0-inf) [11]: 6700 ng·h/mL; half-life [12]: 180 min; Cmax [13]: 1100 ng/mL
7 | – | 2% | – | – | – | – | – | – | COCCC(=O)N1C2=C3NC(=O)/C(C)=C\C=C\[C@H](C)[C@H](O)[C@@H](C)[C@@H](O)[C@@H](C)[C@H](OC(C)=O)[C@H](C)[C@@H](OC)/C=C/O[C@@]4(C)Oc5c(C)c(O)c(c(c5C4=O)C2NC12CCN(CC(C)C)CC2)C3=O (stereo partly specified) | –
